Several values for one entry are separate records, joined by “and”; a condition that tells them apart may be missing. Equal entries are not always repeated. Ends that are not written are not given here.
Columns and labels:
[1] = MTT cytotoxicity assay, Jurkat cells; assay type: cell-based, human; settings: % Cytotoxicity, Jurkat, MTT, 24 h, mean ± SEM
Jurkat T leukemia cells = experiment: MTT cytotoxicity assay, Jurkat cells; assay type: cell-based, human; settings: for effect of pan-caspase inhibitor BOC-D-FMK on induced cell death: BOC-D-FMK 40 μM
[2] = MTT cytotoxicity assay, MDA-MB-231 cells; assay type: cell-based, human; settings: % Cytotoxicity, MTT, 24 h, mean ± SEM
[3] = system: MDA-MB-231 breast cancer cells; experiment: MTT cytotoxicity assay, MDA-MB-231 cells; assay type: cell-based, human; settings: read-out: IC50 in MDA-MB-231 breast cancer cells; C-terminal amide form
[4] = MTT cytotoxicity assay, normal PBMCs; assay type: cell-based, human; settings: % Cytotoxicity, PBMCs, MTT, 24 h, mean ± SEM
PBMCs = experiment: MTT cytotoxicity assay, normal PBMCs; assay type: cell-based, human; settings: read-out: IC50 to PBMC; normal cells (PBMC)
[5] = MTT cytotoxicity assay, primary HMECs; assay type: cell-based, human; settings: % Cytotoxicity, 24 h, mean ± SEM
Method in brief: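 Primary HMECs (MEGM-maintained, ≤6 passages) were seeded at 2 × 10⁵ cells/ml 24 h before treatment. They were exposed for 24 h at 2.5% final FBS, 37°C, 10% CO₂. MTT ([…] final) was added for the last 2 h, with 1% Triton X-100 as the 100%-death control. Formazan was dissolved in DMSO and OD 490 read. Cytotoxicity = (E−N)/(P−N)×100 against vehicle and Triton controls; values are the mean of 3 independent experiments ± SEM.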

Hemolysis assay = assay type: cell-based, human; settings: % Hemolysis, human erythrocytes, 4 h, mean ± SEM
human erythrocytes = experiment: Hemolysis assay; assay type: cell-based; settings: screen of 24 short cationic peptides
[6] = system: leukemia cells (Jurkat, THP-1); assay type: cell-based, human; settings: read-out: IC50 toward leukemia cells
HOPC myeloma cells = assay type: cell-based, mouse; settings: read-out: IC50 toward myeloma cells
[7] = system: breast cancer cells (MDA-MB-231, SKBR3, MDA-MB-468, T47D, 4T1); assay type: cell-based, human; mouse; settings: read-out: IC50 toward breast cancer cells
Jurkat T-ALL cells [8] = experiment: LDH-release time course, Jurkat cells; assay type: cell-based, human
Method in brief: (§1)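 Jurkat cells or PBMCs (density-gradient isolated from healthy donors' venous blood) were cultured at 37°C, 5% CO₂, with test compound over a time course. Supernatants taken at each time point were assayed for LDH activity with a commercial kit. Percent cytotoxicity = (E−N)/(P−N)×100, with vehicle as negative and Triton X-100 as positive control. Values are the mean of 3 independent experiments ± SEM.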

primary PBMCs = experiment: LDH-release time course, PBMCs; assay type: cell-based, human
Method in brief: as §1

Jurkat T-ALL cells [9] = experiment: Combination with chemotherapeutic agents, MTT assay 72 h; assay type: cell-based, human
Method in brief: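 Jurkat cells in RPMI 1640 (2.5% FBS final), seeded at 5 × 10⁵ cells/ml just before treatment. Increasing concentrations of a chemotherapeutic agent, with or without test peptide fixed at 4.5 μM, for 72 h at 37°C, 5% CO₂. MTT added at […] final for the last 2 h; DMSO-solubilised formazan read at 490 nm. Percent cytotoxicity scaled between vehicle and 1% Triton X-100; mean of 3 independent experiments ± SEM.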

[10] = system: 4T1 mouse mammary carcinoma; experiment: 4T1 mammary carcinoma model in BALB/c mice; assay type: in vivo; settings: IP, gemcitabine 60 mg/kg Q7D, Mastoparan 6 mg/kg Q2D, from day 5
[11] = system: Paclitaxel-resistant MCF7-TX400 cells; experiment: Trypan blue exclusion, MCF7 and MCF7-TX400; assay type: cell-based, human; settings: 24 h
Method in brief: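 MCF7 and paclitaxel-resistant MCF7-TX400 cells were maintained in DMEM/10% FBS at 10% CO₂ for ≤30 passages. They were cultured with or without test compound for 24 h, and viability was scored by trypan blue exclusion counts. Values are the mean of 3 independent experiments ± SEM.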

Jurkat T-ALL cells [12] = experiment: Propidium iodide uptake, Jurkat; assay type: cell-based, human; settings: 25 μM, 5 or 10 min
Method in brief: (§2)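 Jurkat or MDA-MB-231 cells (5 × 10⁵) were exposed to test compound or vehicle. PI (10 μg/ml final) was added 5 min before flow cytometry, and mean channel fluorescence was recorded. For Jurkat, exposure lasted 5 or 10 min, with n=3.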

[13] = system: MDA-MB-231 breast cancer cells; experiment: Propidium iodide uptake, MDA-MB-231; assay type: cell-based, human
Method in brief: as §2

Jurkat cells = experiment: DNA laddering; assay type: cell-based, human; settings: 0.1-25 μM, 4 h
Method in brief: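 Jurkat cells (RPMI 1640, 5% CO₂, 37°C) were exposed to test compound for 4 h, alongside medium, vehicle and 50 μM etoposide (4 h or 24 h) controls. DNA was extracted with a kit and run on a 0.8% agarose gel to look for laddering.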

[14] = Calcein leakage from large unilamellar vesicles; settings: 20 min; for calcein leakage (membrane disruption) from LUVs: LUVs of 100% anionic lipid POPS; for calcein leakage from LUVs as lipid composition became less negatively charged: greater proportion of zwitterionic lipid POPC
Method in brief: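 LUVs were made from POPC/POPS films (1 mg total lipid) hydrated in 10 mM Tris, 150 mM NaCl, 1 mM EDTA, pH 7.4, with 70 mM calcein. Suspensions were freeze-thawed five times, extruded 15 times through 100 nm filters, and cleared of free dye on Sephadex G-50. Vesicles were diluted to 10 μM final lipid, given peptide at set peptide:lipid molar ratios and held ~20 min at room temperature. Ex 490/em 520 was read against 1% Triton X-100 and water controls. Samples were run at least in duplicate per preparation; values are the mean of three experiments ± SD.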

[15] = system: cancer cells and normal cells; experiment: Specificity factor: IC50 in cancer cells versus normal cells; assay type: cell-based; settings: depending on the cancer cell line and the normal cell compared
[16] = Mastoparan 4.5 μM (IC10) with vinblastine, Jurkat, MTT 72 h

Molecule: CC[C@H](C)[C@H](N)C(=O)N[C@@H](CC(N)=O)C(=O)N[C@@H](CC(C)C)C(=O)N[C@@H](CCCCN)C(=O)N[C@@H](C)C(=O)N[C@@H](CC(C)C)C(=O)N[C@@H](C)C(=O)N[C@@H](C)C(=O)N[C@@H](CC(C)C)C(=O)N[C@@H](C)C(=O)N[C@@H](CCCCN)C(=O)N[C@@H](CCCCN)C(=O)N[C@H](C(=O)N[C@@H](CC(C)C)C(N)=O)[C@@H](C)CC [Mastoparan, INLKALAALAKKIL-NH2]
- cytotoxicity ([1]; 10 μM Mastoparan): 64 ± 7%
- cytotoxicity ([1]; 25 μM Mastoparan): 95 ± 4%
- cytotoxicity ([1]; 50 μM Mastoparan): 97 ± 1%
- effect of pan-caspase inhibitor BOC-D-FMK on induced cell death (Jurkat T leukemia cells; Jurkat, MTT 24 h): not reversed
- cytotoxic potency of amidated form compared with free carboxyl form (Jurkat T leukemia cells; Jurkat, MTT 24 h): significantly more potent
- fold more potent than Mastoparan-COOH (Jurkat T leukemia cells; Mastoparan-NH2 versus Mastoparan-COOH): 8–11 fold
- IC50 (Jurkat T leukemia cells; read-out: IC50 in Jurkat T-ALL cells, C-terminal amide form): 9.1 µM
- cytotoxicity ([2]; MDA-MB-231, 10 μM Mastoparan): 20 ± 1%
- cytotoxicity ([2]; MDA-MB-231, 25 μM Mastoparan): 62 ± 2%
- cytotoxicity ([2]; MDA-MB-231, 50 μM Mastoparan): 96 ± 1%
- IC50 [3]: 22 µM
- cytotoxicity ([4]; 10 μM Mastoparan): 13 ± 5%
- cytotoxicity ([4]; 25 μM Mastoparan): 29 ± 7%
- cytotoxicity ([4]; 50 μM Mastoparan): 49 ± 3%
- IC50 (PBMCs): 48 µM
- cytotoxicity ([5]; 10 μM Mastoparan): 16 ± 1%
- cytotoxicity ([5]; 25 μM Mastoparan): 37 ± 7%
- cytotoxicity ([5]; 50 μM Mastoparan): 67 ± 14%
- hemolysis (Hemolysis assay; 10 μM Mastoparan): 1 ± 1%
- hemolysis (Hemolysis assay; 25 μM Mastoparan): 2 ± 1%
- hemolysis (Hemolysis assay; 50 μM Mastoparan): 7 ± 1%
- hemolytic activity in preliminary screen (human erythrocytes): devoid of hemolytic activity
- IC50 [6]: 8 to 9.2 µM
- IC50 (HOPC myeloma cells): ~11 µM
- IC50 [7]: 20 to 24 µM
- time at which cytotoxicity peaked (Jurkat T-ALL cells [8]): 8 h
- time at which cytotoxicity peaked (primary PBMCs): 8 h
- IC10 concentration (Jurkat T-ALL cells [9]; Jurkat T-ALL cells): 4.5 µM
- fold reduction of the EC50 of etoposide (Jurkat T-ALL cells [9]; Mastoparan 4.5 μM (IC10) with etoposide, Jurkat, MTT 72 h): approximately 2 fold
- increase of vinblastine-mediated cytotoxicity (Jurkat T-ALL cells [9]; [16]): 10% and ~ 10%
- ΔIC50 of vinblastine (Jurkat T-ALL cells [9]; [16]): ~ 1.2 fold
- tumour growth (tumour volume and mass) in comparison to saline-treated mice [10]: not statistically significant
- toxicity to MCF7-TX400 cells compared with parental MCF7 cells [11]: as toxic
- PI uptake (membrane integrity) (Jurkat T-ALL cells [12]): rapid PI uptake
- PI uptake (membrane integrity) [13]: rapid PI uptake
- DNA laddering (Jurkat cells): did not cause DNA laddering
- calcein leakage (membrane disruption) from LUVs [14]: caused membrane disruption
- calcein leakage from LUVs as lipid composition became less negatively charged [14]: largely unchanged
- specificity factor (selectivity index): fold-difference in the IC50 between cancer cells and normal cells [15]: 2–6 fold

Molecule: COc1cc([C@@H]2c3cc4c(cc3[C@@H](O[C@@H]3O[C@@H]5CO[C@@H](C)O[C@H]5[C@H](O)[C@H]3O)[C@H]3COC(=O)[C@H]23)OCO4)cc(OC)c1O [etoposide, reference compound]
- effect of pan-caspase inhibitor BOC-D-FMK on induced cell death (Jurkat T leukemia cells; Jurkat, MTT 24 h): significantly reduced

Molecule: Nc1ccn([C@@H]2O[C@H](CO)[C@@H](O)C2(F)F)c(=O)n1 [gemcitabine, reference compound]
- tumour growth (tumour volume and mass) in comparison to saline-treated mice [10]: not statistically significant

Molecule: INLKALAALAKKIL-COOH (INLKALAALAKKIL-OH) [Mastoparan-COOH, reference compound]
- calcein leakage (membrane disruption) from LUVs [14]: caused membrane disruption
- calcein leakage from LUVs as lipid composition became less negatively charged [14]: significantly reduced

Source: PMC5097029 (Biochimica et biophysica acta, 2016)
